Experimental findings from ChEMBL document CHEMBL6096655, “Discovery of a novel, selective CK2 inhibitor class with an unusual basic scaffold” (Eur J Med Chem, 2025) are described below.

SMILES strings stand for the structures. Activity calls are given as the source filed them. The calls are words filed in the database; no cut-off is given here.

In data set [1] the target is T1, Casein kinase II subunit alpha (Homo sapiens, UniProt P68400). The experiment in a line: Inhibition of CK2alpha (unknown origin).
Target sequence in this assay (P68400 whole entry): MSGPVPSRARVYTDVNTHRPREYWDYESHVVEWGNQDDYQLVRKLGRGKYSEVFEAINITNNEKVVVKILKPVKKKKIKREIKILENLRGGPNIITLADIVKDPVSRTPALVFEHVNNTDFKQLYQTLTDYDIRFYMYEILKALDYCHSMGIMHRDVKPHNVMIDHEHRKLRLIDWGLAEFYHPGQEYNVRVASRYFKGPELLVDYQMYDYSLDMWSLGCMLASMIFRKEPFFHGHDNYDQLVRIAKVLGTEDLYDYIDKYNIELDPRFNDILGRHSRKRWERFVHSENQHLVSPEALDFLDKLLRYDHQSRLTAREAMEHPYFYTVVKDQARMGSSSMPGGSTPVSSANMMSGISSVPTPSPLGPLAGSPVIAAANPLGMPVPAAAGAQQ
In data set [2] the target is T1, Casein kinase II subunit alpha. The data set is described as follows: Inhibition of CK2alpha (unknown origin) assessed as residual activity at 5 uM relative to control.
Target sequence in this assay (P68400 whole entry, looked up): as the sequence (P68400 whole entry) above
The test system of data set [3] is 786-0. The experiment in a line: Antiproliferative activity against human 786-0 cells assessed as inhibition of cell growth at 30 uM measured after 3 to 4 days by MTT assay relative to control. It counts as functional. Particulars: time 3-4 day. Summed up:
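786-O cells (RPMI, 10% FCS) seeded at 5000 per well and left overnight. Compound was added at a single 30 µM concentration in 1% FCS medium (DMSO max. 0.2%). Cells grew 3–4 days at 37 °C, 5% CO₂, with no medium change, and were read by MTT. Percent inhibition is the mean of duplicates that differed by ≤10%.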
Background: Tetrazolium assays rely on reduction of a dye to a coloured formazan, in cell work by metabolically active cells.

The test system of data set [4] is 786-0. The experiment in a line: Antiproliferative activity against human 786-0 cells assessed as inhibition of cell growth measured after 3 to 4 days by MTT assay. It is filed as functional. The conditions noted are these: time 3-4 day. Summed up: (§1)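 786-O or U937 cells grown in RPMI with 2 mM L-glutamine, 1% pen/strep and 10% FCS. Cells were seeded at 5000 per well and left overnight, then switched to 1% FCS medium containing compound or DMSO (max. 0.2% final). Growth ran 3–4 days at 37 °C in 5% CO₂ without medium change, followed by MTT read-out. GI50 is the mean ± SD of at least two independent experiments.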

The nature of data set [5]: Antiproliferative activity against HEK293 cells assessed as inhibition of cell growth measured after 3 to 4 days by MTT assay. The conditions noted are these: human, time 3-4 day. It is filed as toxicity, cell-based. Summed up:
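HEK293 cells grown in DMEM with 2 mM L-glutamine, 1% pen/strep and 10% FCS. Cells were seeded at 5000 per well, left overnight, then given medium with 1% FCS plus compound or DMSO (max. 0.2% final). They were grown 3–4 days at 37 °C in 5% CO₂ with no medium change, and growth was read by MTT.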

Data set [6] has as its system 786-0. The experiment in a line: Induction of cell death in human 786-0 cells assessed as cell viability at 5 uM measured after 11 hrs by CellCyteX live-cell microscopy analysis. It is filed as functional, cell-based. Summed up: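 786-O cells seeded at 3×10³ per well and grown 24 h. Compound was then added in culture medium containing 125 nM Cytotox Green, at 0.2% (v/v) final DMSO, and kept at 37 °C in 5% CO₂. Green fluorescence images of dead cells were taken every 3 h by live-cell microscopy and normalized to the DMSO control. Results are representative of three independent measurements.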

The subject of data set [7] is U-937. The data set is described as follows: Antiproliferative activity against human U-937 cells assessed as inhibition of cell growth measured after 3 to 4 days by MTT assay. It is filed as functional. The conditions noted are these: time 3-4 day. Summed up: as §1
Data set [8] deals with HCT-116. The experiment in a line: Antiproliferative activity against human HCT-116 cells measured after 72 hrs by alamar blue staining based fluorescence assay. It is filed as functional.
A short description of data set [9]: Upregulation of PARP cleavage in human U-937 cells by measuring signal 1 at 5 uM measured after 48 hrs by immunoblot analysis. It counts as functional. Summed up:
(§2)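 U937 cells exposed to compound or DMSO for 48 h, then lysed in Laemmli buffer. Lysates were run on 8–16% gradient SDS-PAGE, semi-dry blotted to PVDF and probed for PARP. Detection used IR-fluorescent secondary antibodies. The cleaved/uncleaved PARP signal ratio was obtained by densitometry. Results are representative of two independent experiments.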
(Immunoblotting shows a protein as a band on a membrane.)

The nature of data set [10]: Upregulation of PARP cleavage in human U-937 cells by measuring signal 2 at 2 uM measured after 48 hrs by immunoblot analysis. It is filed as functional. Summed up: (§3)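 U937 lymphoma cells grown in RPMI with 2 mM L-glutamine, 1 % pen/strep and 10 % FCS; exposed to compound or DMSO solvent control for 48 h. Total cellular proteins harvested and immunoblotted with an antibody against phosphorylated CK2-substrate motifs and for PARP. Read-out is the densitometric ratio of cleaved to uncleaved PARP signal. Representative of two independent experiments.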

Data set [11] deals with Eukaryotic translation initiation factor 2 subunit 2 (Homo sapiens) (UniProt P20042). The data set is described as follows: Inhibition of eIF2beta phosphorylation in human 786-O cells at 10 uM measured after 48 hrs by immunoblot analysis relative to control.
Sequence of Eukaryotic translation initiation factor 2 subunit 2 (Homo sapiens) (P20042 whole entry): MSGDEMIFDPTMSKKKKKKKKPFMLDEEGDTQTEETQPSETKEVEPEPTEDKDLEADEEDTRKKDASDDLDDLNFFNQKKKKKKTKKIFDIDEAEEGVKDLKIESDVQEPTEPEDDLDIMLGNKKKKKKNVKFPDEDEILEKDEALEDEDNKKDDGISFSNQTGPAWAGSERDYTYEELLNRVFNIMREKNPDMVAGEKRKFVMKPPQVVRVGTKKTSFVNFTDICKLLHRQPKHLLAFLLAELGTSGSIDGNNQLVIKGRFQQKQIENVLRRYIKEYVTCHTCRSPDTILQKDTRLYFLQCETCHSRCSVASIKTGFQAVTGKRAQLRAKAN
The target in data set [12] is T2, Hsp90 co-chaperone Cdc37 (Homo sapiens) (UniProt Q16543).
T2 sequence (whole entry): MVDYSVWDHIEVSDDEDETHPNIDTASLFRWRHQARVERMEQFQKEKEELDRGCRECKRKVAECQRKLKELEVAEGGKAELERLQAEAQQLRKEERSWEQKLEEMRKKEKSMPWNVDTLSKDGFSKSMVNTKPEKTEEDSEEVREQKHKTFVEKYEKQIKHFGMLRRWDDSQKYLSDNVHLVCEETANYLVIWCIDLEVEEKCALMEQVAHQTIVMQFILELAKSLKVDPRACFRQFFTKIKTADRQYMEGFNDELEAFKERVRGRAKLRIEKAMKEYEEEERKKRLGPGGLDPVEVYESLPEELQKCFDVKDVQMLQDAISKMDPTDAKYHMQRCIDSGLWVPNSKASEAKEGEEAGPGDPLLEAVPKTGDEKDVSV
The data set is described as follows: Inhibition of CDC37 phosphorylation in human 786-O cells at 10 uM measured after 48 hrs by immunoblot analysis relative to control.

Data set [13] concerns the target Signal transducer and activator of transcription 3 (Homo sapiens) (UniProt P40763). The experiment in a line: Inhibition of STAT3 phosphorylation in human 786-O cells at 10 uM measured after 48 hrs by immunoblot analysis relative to control.
A short description of data set [14]: Upregulation of PARP cleavage in human U-937 cells by measuring signal 1 at 2 uM measured after 48 hrs by immunoblot analysis. It is filed as functional. Summed up: as §2
A short description of data set [15]: Upregulation of PARP cleavage in human U-937 cells by measuring signal 2 at 10 uM measured after 48 hrs by immunoblot analysis. It counts as functional. Summed up: as §2
Data set [16] is described as follows: Upregulation of PARP cleavage in human U-937 cells by measuring signal 2 at 5 uM measured after 48 hrs by immunoblot analysis. It counts as functional. Summed up:
as §3

Sequence of Signal transducer and activator of transcription 3 (Homo sapiens) (P40763 whole entry): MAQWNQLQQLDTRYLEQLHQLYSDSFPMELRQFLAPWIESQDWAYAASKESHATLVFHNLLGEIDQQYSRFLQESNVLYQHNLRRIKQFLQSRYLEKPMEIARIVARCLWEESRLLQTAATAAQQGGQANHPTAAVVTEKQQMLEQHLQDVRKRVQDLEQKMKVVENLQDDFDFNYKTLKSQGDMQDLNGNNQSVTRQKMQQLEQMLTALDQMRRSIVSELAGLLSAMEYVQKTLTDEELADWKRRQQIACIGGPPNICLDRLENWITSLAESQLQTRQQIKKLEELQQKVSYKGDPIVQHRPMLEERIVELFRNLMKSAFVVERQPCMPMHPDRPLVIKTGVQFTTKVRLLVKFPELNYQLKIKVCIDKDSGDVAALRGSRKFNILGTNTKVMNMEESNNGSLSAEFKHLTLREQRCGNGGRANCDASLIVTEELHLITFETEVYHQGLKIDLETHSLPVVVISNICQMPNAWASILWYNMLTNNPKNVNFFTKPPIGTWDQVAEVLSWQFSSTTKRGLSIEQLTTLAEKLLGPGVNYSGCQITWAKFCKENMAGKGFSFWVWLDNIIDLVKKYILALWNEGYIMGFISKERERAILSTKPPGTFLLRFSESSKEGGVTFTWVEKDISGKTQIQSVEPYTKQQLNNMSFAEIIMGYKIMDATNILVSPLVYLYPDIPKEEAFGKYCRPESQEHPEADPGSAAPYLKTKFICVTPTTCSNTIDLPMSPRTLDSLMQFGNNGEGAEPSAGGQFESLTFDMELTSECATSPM

Consider `Cc1nc2c(Br)c(Br)c(Br)c(Br)c2n1CCCN`, for which the IC50 in data set [1] amounted to 150 nM. The Activity in data set [2] turned out to be 23%.

For the compound `Fc1ccc(N2CCN(c3ncnc4sc5c(c34)CCNC5)CC2)cc1`, the inhibition at 30 µM in data set [3] came out at 25.3%.

Take `COc1ccccc1N1CCN(c2ncnc3sc4c(c23)CCNC4)CC1`: in [3], the inhibition at 30 µM amounted to 36.7%.

On to `Cc1ccccc1N1CCN(c2ncnc3sc4c(c23)CCNC4)CC1`, for which, in data set [4], the 50% growth inhibitory concentration (GI50) came out at 30 µM. Moreover, in [3], the inhibition at 30 µM was determined as 52.1%.

As for `Brc1ccccc1/C=N/Nc1ncnc2sc3c(c12)CCNC3`, in [4], the GI50 came to 6.6 µM. The inhibition at 30 µM in data set [3] was 99.2%.

For `Fc1cccc(N2CCN(c3ncnc4sc5c(c34)CCNC5)CC2)c1`, the GI50 in data set [4] was 15 µM. In addition, the inhibition at 30 µM in [3] was 74.6%.

`Fc1ccccc1N1CCN(c2ncnc3sc4c(c23)CCNC4)CC1`: the inhibition at 30 µM in [3] was 35.8%.

As for `Cc1ccc(N2CCN(c3ncnc4sc5c(c34)CCNC5)CC2)cc1`, the GI50 in [4] is 14.7 µM. Moreover, the inhibition at 30 µM in [3] amounted to 78.2%.

For the compound `COc1ccc(N2CCN(c3ncnc4sc5c(c34)CCNC5)CC2)cc1`, the inhibition at 30 µM in data set [3] stood at 27.7%.

For `CCC(=O)Nc1cc(Nc2cc(NC3CC3)n3ncc(C#N)c3n2)ccc1C`, the GI50 in data set [5] is above 30 µM; in [4], 5.7 µM; in data set [7], 1800 nM; in data set [8], above 10 µM. The Activity result in data set [6] is “Not active; Compound Showed Poor Efficacy To Induce Cell Death”; in [9], 91%; in data set [10], 0%.

Consider `Cc1cccc(N2CCN(c3ncnc4sc5c(c34)CCNC5)CC2)c1`, for which the inhibition at 30 µM in data set [3] was 47.2%.

With `c1ccc(N2CCN(c3ncnc4sc5c(c34)CCNC5)CC2)cc1`, in data set [3], the inhibition at 30 µM came to 15.9%.

On to `COc1cccc(N2CCN(c3ncnc4sc5c(c34)CCNC5)CC2)c1`, for which, in data set [4], the GI50 was found to be 29.5 µM. In addition, the inhibition at 30 µM in [3] is 50.2%.

As for `O=C(O)c1ccc2c(c1)nc(Nc1cccc(Cl)c1)c1ccncc12` [SILMITASERTIB], the 50% growth inhibitory concentration (GI50) is above 30 µM in [5], 5.5 µM in data set [4] and 4000 nM in data set [7]. For the same compound, the inhibition in [11] is 96%; in data set [12] it was 73%; in [13], 100%. Besides, the Activity entry in data set [6] was “Not active; Compound Showed Poor Efficacy To Induce Cell Death”; in [14] it was 82%; in [9], 88%; in data set [10], 0%; in data set [15], 39%; in [16], 91%. The inhibition entry in data set [3] was “inactive”.

The IC50 is the concentration at which inhibition is half-maximal. Usually inhibition stands for how much of the control response was suppressed. The term GI50 denotes the concentration that inhibits growth by half.
